Results as given in ChEMBL document CHEMBL4376888, “Discovery of Potent, Selective, and Direct Acid Sphingomyelinase Inhibitors with Antidepressant Activity” (J Med Chem, 2020).
Activity calls are given as the source filed them. No cut-off for these calls is given here.

Legend:
[1] = target: T1, Sphingomyelin phosphodiesterase (Homo sapiens, UniProt P17405); assay: Inhibition of human Huh7 cell derived acid sphingomyelinase using NBD-sphingomyelin as substrate after 30 mins by fluorescence based assay
T1 sequence (P17405 whole entry): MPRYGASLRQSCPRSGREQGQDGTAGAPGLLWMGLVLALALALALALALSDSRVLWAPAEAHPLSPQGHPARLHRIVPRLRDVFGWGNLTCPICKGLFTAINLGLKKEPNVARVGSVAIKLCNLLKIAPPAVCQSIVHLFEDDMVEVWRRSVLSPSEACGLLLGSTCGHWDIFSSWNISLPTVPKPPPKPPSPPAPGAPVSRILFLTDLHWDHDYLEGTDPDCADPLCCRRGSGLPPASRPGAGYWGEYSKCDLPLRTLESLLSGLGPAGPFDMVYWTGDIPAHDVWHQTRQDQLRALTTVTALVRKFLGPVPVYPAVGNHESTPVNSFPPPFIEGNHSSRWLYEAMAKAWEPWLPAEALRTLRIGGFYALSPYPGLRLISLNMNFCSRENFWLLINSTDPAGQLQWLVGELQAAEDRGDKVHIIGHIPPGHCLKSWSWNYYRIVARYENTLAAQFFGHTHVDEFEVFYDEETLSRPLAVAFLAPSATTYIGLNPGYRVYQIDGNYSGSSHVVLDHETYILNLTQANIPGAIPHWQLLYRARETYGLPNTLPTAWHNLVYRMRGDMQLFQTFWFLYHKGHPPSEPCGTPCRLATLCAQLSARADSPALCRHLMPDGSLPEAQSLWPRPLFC
In short: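 Cultured cells were lysed in 25 mM Tris-HCl pH 7.4, 5 mM EDTA, sonicated and cleared at 300 g. 400 μg protein incubated with NBD-sphingomyelin in 100 mM sodium acetate pH 4.7, 1% Triton X-100, 40 mM CaCl2, 100 μM ZnCl2. Inhibitors added in DMSO, 37 °C, 30 min. Stopped with chloroform/methanol 2:1; NBD-ceramide fluorescence after TLC.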

[2] = Solubility of the compound in physiological saline; assay type: physicochemical; details: buffer
[3] = target: T2, Sphingomyelin phosphodiesterase 2 (Homo sapiens) (UniProt O60906); assay: Inhibition of neutral sphingomyelinase (unknown origin) at 100 uM using NBD-sphingomyelin as substrate after 30 mins by fluorescence based assay
T2 sequence (whole entry): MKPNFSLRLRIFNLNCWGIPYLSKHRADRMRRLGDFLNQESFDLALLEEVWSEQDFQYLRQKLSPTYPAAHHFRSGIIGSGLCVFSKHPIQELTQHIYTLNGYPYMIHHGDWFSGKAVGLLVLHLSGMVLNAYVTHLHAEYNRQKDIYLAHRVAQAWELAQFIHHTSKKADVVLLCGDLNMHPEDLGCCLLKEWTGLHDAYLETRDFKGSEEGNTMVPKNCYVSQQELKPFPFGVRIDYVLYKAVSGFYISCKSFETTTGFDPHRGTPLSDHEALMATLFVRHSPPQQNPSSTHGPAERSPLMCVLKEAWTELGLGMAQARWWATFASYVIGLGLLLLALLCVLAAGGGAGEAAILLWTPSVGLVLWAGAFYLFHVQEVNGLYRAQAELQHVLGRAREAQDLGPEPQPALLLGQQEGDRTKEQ
In short: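 Neutral sphingomyelinase assay run as the ASM cell-extract assay (NBD-sphingomyelin, 37 °C, 30 min, chloroform/methanol extraction, TLC, NBD-ceramide fluorescence). Buffer was 200 mM Tris-HCl pH 7.4 with 10 mM MgCl2 and 10 mM dithiothreitol. Tested at 100 μM.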

[4] = target: T1, Sphingomyelin phosphodiesterase; assay: Inhibition of acid sphingomyelinase (unknown origin)
[5] = target: T1, Sphingomyelin phosphodiesterase; assay: Inhibition of recombinant human acid sphingomyelinase (His62 to Pro628 residues) using NBD-sphingomyelin as substrate after 30 mins by fluorescence based assay
In short: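 Buffer 100 mM sodium acetate pH 4.7, 1% Triton X-100, 40 mM CaCl2, 100 μM ZnCl2. Inhibitors in DMSO at various concentrations, 37 °C, 30 min. NBD-ceramide fluorescence after chloroform/methanol extraction and TLC.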

Rattus norvegicus [6] = assay: Antidepressant activity in Sprague-Dawley rat model of reserpine-induced depression assessed as increase in grooming frequency at 12 mg/kg, ip administered twice daily for 2 weeks measured for 5 mins by open field test; assay type: functional, organism-based
In short: (§1)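 Female SD rats (6-8 weeks, 200 g) given reserpine 4 mg/Kg ip daily to induce depression; test agent in 5 % DMSO, 2 % Tween 80, 5 % glucose, ip twice a day for two weeks. Each rat placed in the central square of a 100 cm × 100 cm box (25 squares, walls ~42 cm); centre time, grid crossings, rearing and grooming recorded over 5 min, 7:30–12:00; n = 8.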

Rattus norvegicus [7] = assay: Reversal of reserpine-induced inhibition of neurogenesis in Sprague-Dawley rat hippocampus at 12 mg/kg, ip administered twice daily for 2 weeks by EDU-incorporation assay; assay type: functional, organism-based
In short: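 Reserpine-depressed female SD rats (4 mg/Kg ip daily; drug ip twice daily for two weeks) injected with EdU 8 mg/kg twice in 1 day, killed 96 h later. Frozen brain sections washed with glycine and PBS, Click-iT stained 30 min, Hoechst 33342 30 min; hippocampal proliferation scored by fluorescence microscopy; n = 5.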

NIH3T3 = assay: Cytotoxicity against mouse NIH/3T3 cells assessed as reduction in cell viability after 24 hrs by MTT assay; assay type: cell-based; details: mouse, nih3t3, 24 h
In short: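 NIH3T3 cells in DMEM with 10 % FBS at 37 °C, 5 % CO₂, grown overnight, then inhibitor added for 24 h; viability read by MTT.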

Rattus norvegicus [8] = assay: Antidepressant activity in Sprague-Dawley rat model of reserpine-induced depression assessed as increase in time passing the grid at 12 mg/kg, ip administered twice daily for 2 weeks measured for 5 mins by open field test; assay type: functional, organism-based; in short: as §1
Rattus norvegicus [9] = assay: Antidepressant activity in Sprague-Dawley rat model of reserpine-induced depression assessed as increase in frequency of upright at 12 mg/kg, ip administered twice daily for 2 weeks measured for 5 mins by open field test; assay type: functional, organism-based; in short: as §1
Rattus norvegicus [10] = assay: Antidepressant activity in Sprague-Dawley rat model of reserpine-induced depression assessed as reduction in total time spent in center at 12 mg/kg, ip administered twice daily for 2 weeks measured for 5 mins by open field test; assay type: functional, organism-based; in short: as §1

Structure (SMILES) | IC50 [1] [µM] | inhibition [3] | IC50 [5] [µM] | other results
O=C(NO)c1cccc(OCc2ccc(-c3noc(-c4ccccc4)n3)cc2)c1 | > 100 |  |  | 
CCCCCCc1ccc(COc2cccc(C(=O)NO)c2)cc1 |  | inactive |  | solubility [2]: Insoluble
CCCCCCCC(N)(P(=O)(O)O)P(=O)(O)O |  |  |  | IC50 [4]: 0.02 µM
O=C(NO)c1cccc(OCc2ccc(-c3ccccc3)cc2)c1 | 19.6 | inactive |  | solubility [2]: Insoluble
CCCCCCCCCCOc1cc(C(=O)NO)on1 | 0.36 | inactive | 2.2 | 
CCc1nc(-c2ccc(COc3cccc(C(=O)NO)c3)cc2)no1 | 34.7 |  |  | 
COc1ccc(C(=O)NO)cc1OCc1ccc(-c2ccccc2)cc1 |  | inactive |  | solubility [2]: Insoluble
O=C(NO)c1cccc(OCc2ccc(-c3cccnc3)cc2)c1 | 52.3 |  |  | 
CCCCCCc1ccc(COc2cc(C(=O)NO)ccc2OC)cc1 |  | inactive |  | solubility [2]: Insoluble
COc1ccc(C(=O)NO)cc1OCc1ccc(-c2cccnc2)cc1 | 4.97 | inactive | 3.83 | 
CCCCCCCCCCCCC/C=C/[C@H](O)[C@@H](COP(=O)([O-])OCC[N+](C)(C)C)NC(=S)NC(C)(C)C |  |  |  | Ki [4]: 70 µM
O=C(NO)c1cccc(OCc2ccc(-c3noc(CCc4ccccc4)n3)cc2)c1 | 1.73 | inactive | 4.25 | 
O=C(NO)c1cccc(OCc2ccc(-c3noc(Cc4ccccc4)n3)cc2)c1 | 7.83 |  | 4.93 | 
COc1ccc(C(=O)NO)cc1OCc1ccc(-c2noc(-c3ccc(Br)cc3)n2)cc1 | > 100 |  |  | 
COc1c(O)cc2oc3cc(O)c(CC=C(C)C)c(O)c3c(=O)c2c1CC=C(C)C [MANGOSTIN] | 14.1 |  |  | 
CCCCCCCCCCOc1cc(C(=O)NO)ccc1OC |  |  | 0.89 | 
CN(C)CCC=C1c2ccccc2CCc2ccccc21 [AMITRIPTYLINE] |  |  |  | Activity (Rattus norvegicus [6]): Active; Activity (Rattus norvegicus [7]): Active; Activity (NIH3T3): Non-Toxic; Activity (Rattus norvegicus [8]): Active; Activity (Rattus norvegicus [9]): Active; Activity (Rattus norvegicus [10]): Active
O=C(NO)c1cccc(OCc2ccc(-c3noc(-c4cccc(F)c4)n3)cc2)c1 | > 100 |  |  | 
COc1ccc(C(=O)NO)cc1OCc1noc(-c2cccc(Cl)c2)n1 | 9.22 | inactive |  | 
COc1ccc(C(=O)NO)cc1OCc1noc(-c2ccc(Cl)cc2)n1 | 21.6 | inactive |  | 
O=C(NO)c1cccc(OCc2ccc(-c3noc(-c4ccc(Br)cc4)n3)cc2)c1 | > 100 |  |  | 
COc1ccc(C(=O)NO)cc1OCc1ccc(-c2ccc(Cl)cc2)cc1 | 0.34 | inactive | 8.07 | solubility [2]: Insoluble
COc1ccc(-c2nc(COc3cc(C(=O)NO)ccc3OC)no2)cc1OC | 13.8 |  |  | 
O=C(NO)c1cc(OCc2ccc(-c3ccccc3)cc2)no1 | 0.88 | inactive | 4.09 | 
CCOc1ccc2oc(-c3cc(Br)cc4c3OCOC4)c(N)c(=O)c2c1 |  |  |  | IC50 [4]: 3.1 µM
O=C(NO)c1cccc(OCc2ccc(-c3ccc(Cl)cc3)cc2)c1 | 8.96 |  | 0.36 | solubility [2]: Insoluble
